Assay results reported in PMC3790647 (Clinical cancer research : an official journal of the …, 2013).

How the values were obtained:
multiple myeloma cells = conditions: cited from earlier work
[1] = tested on: relapsed/refractory Hodgkin lymphoma; conditions: cited from earlier work
advanced solid tumors = assay: Tumor response by RECIST 1.0; type: in vivo, human
Summary of the method: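 Patients with at least one RECIST-measurable lesion and progressive disease at entry had CT and/or MRI every 8 weeks for up to 6 months of treatment, then every 12 weeks. Response was scored by RECIST 1.0. Dosing was oral once daily on days 1–5 every 14 days, 100–800 mg.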

[2] = tested on: patients with advanced solid tumors; assay: Safety and tolerability, first-in-human dose escalation; type: in vivo; conditions: for Total number of AEs at each dose level: treatment-related clinical AEs
Summary of the method: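 Open-label 3+3 escalation: oral once-daily dosing on days 1–5 every 14 days at 100, 200, 400, 600 and 800 mg, with 3–6 patients per level and 4 cycles. Adverse events were graded by NCI-CTC-AE v3.0 from first dose to 30 days after last dose. DLTs were assessed over the first 14 days. Evaluable patients had five consecutive doses plus safety evaluations over nine days.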

[3] = first 4 treatment cycles, 68 cycles

CN(C)Cc1ccc(S(=O)(=O)n2ccc(/C=C/C(=O)NO)c2)cc1 [resminostat]
Apoptosis signalling (Bim, Bax, Caspases 3, 8 and 9 up; Bcl-xL down) (multiple myeloma cells): pro-apoptotic signals were seen
Objective response rate (Cheson criteria, independent central review, interim analysis) ([1]; 11 of 33 evaluable patients): 33%
Clinical benefit rate ([1]; 18 of 33 patients): 55%
Patients who achieved SD (advanced solid tumors; 600 mg dose group): Three of 3
Patients with stable disease (SD) lasting >8 weeks (advanced solid tumors; all dose levels, 95% CI: 34–80): 58%
Reduction in the sum of the longest diameters of tumor target lesions (advanced solid tumors; one patient with metastatic thymoma): 27%
Time on study with SD (advanced solid tumors; patient with liposarcoma, 31 cycles): 14.2 months
Dysgeusia, treatment-related, patients by maximum grade ([2]; 100 mg (N=3), grade 1): 1
Fatigue, treatment-related, patients by maximum grade ([2]; 100 mg (N=3), grade 1): 1
Total number of AEs at each dose level ([2]; 100 mg (N=3)): 2
Nausea, treatment-related, patients by maximum grade ([2]; 200 mg (N=3), grade 1): 1
ALT increase, treatment-related, patients by maximum grade ([2]; 200 mg (N=3), grade 2): 1
Total number of AEs at each dose level ([2]; 200 mg (N=3)): 2
Arrhythmia, treatment-related, patients by maximum grade ([2]; 400 mg (N=3), grade 1): 1
Thrombocytopenia, treatment-related, patients by maximum grade ([2]; 400 mg (N=3), grade 1): 1
Nausea, treatment-related, patients by maximum grade ([2]; 400 mg (N=3), grade 2): 2
Total number of AEs at each dose level ([2]; 400 mg (N=3)): 4
Anorexia, treatment-related, patients by maximum grade ([2]; 600 mg (N=3), grade 1): 1
Depression, treatment-related, patients by maximum grade ([2]; 600 mg (N=3), grade 1): 1
Diarrhea, treatment-related, patients by maximum grade ([2]; 600 mg (N=3), grade 1): 1
Dysgeusia, treatment-related, patients by maximum grade ([2]; 600 mg (N=3), grade 1): 1
Fatigue, treatment-related, patients by maximum grade ([2]; 600 mg (N=3), grade 1): 1
Nausea, treatment-related, patients by maximum grade ([2]; 600 mg (N=3), grade 1): 3
Vomiting, treatment-related, patients by maximum grade ([2]; 600 mg (N=3), grade 1): 2
Anemia, treatment-related, patients by maximum grade ([2]; 600 mg (N=3), grade 2): 1
Fatigue, treatment-related, patients by maximum grade ([2]; 600 mg (N=3), grade 2): 1
Anorexia, treatment-related, patients by maximum grade ([2]; 800 mg (N=7), grade 1): 3
Dysgeusia, treatment-related, patients by maximum grade ([2]; 800 mg (N=7), grade 1): 1
Electrocardiogram QT prolongation, treatment-related, patients by maximum grade ([2]; 800 mg (N=7), grade 1): 1
Epistaxis, treatment-related, patients by maximum grade ([2]; 800 mg (N=7), grade 1): 1
Fatigue, treatment-related, patients by maximum grade ([2]; 800 mg (N=7), grade 1): 1
Hypokalemia, treatment-related, patients by maximum grade ([2]; 800 mg (N=7), grade 1): 1
Nausea, treatment-related, patients by maximum grade ([2]; 800 mg (N=7), grade 1): 4
Vomiting, treatment-related, patients by maximum grade ([2]; 800 mg (N=7), grade 1): 2
Weight decrease, treatment-related, patients by maximum grade ([2]; 800 mg (N=7), grade 1): 1
AST increase, treatment-related, patients by maximum grade ([2]; 800 mg (N=7), grade 2): 1
Anorexia, treatment-related, patients by maximum grade ([2]; 800 mg (N=7), grade 2): 1
Diarrhea, treatment-related, patients by maximum grade ([2]; 800 mg (N=7), grade 2): 1
Dysgeusia, treatment-related, patients by maximum grade ([2]; 800 mg (N=7), grade 2): 1
Fatigue, treatment-related, patients by maximum grade ([2]; 800 mg (N=7), grade 2): 3
Nausea, treatment-related, patients by maximum grade ([2]; 800 mg (N=7), grade 2): 2
Vomiting, treatment-related, patients by maximum grade ([2]; 800 mg (N=7), grade 2): 2
Weight decrease, treatment-related, patients by maximum grade ([2]; 800 mg (N=7), grade 2): 1
ALT increase, treatment-related, patients by maximum grade ([2]; 800 mg (N=7), grade 3): 1
Fatigue, treatment-related, patients by maximum grade ([2]; 800 mg (N=7), grade 3): 1
Nausea, treatment-related, patients by maximum grade ([2]; 800 mg (N=7), grade 3): 1
Vomiting, treatment-related, patients by maximum grade ([2]; 800 mg (N=7), grade 3): 1
Evaluable patients sustaining a DLT ([2]; 800 mg dose level, first cycle): 1 of 6
AST abnormalities, share of all administered cycles ([2]; 68 cycles): 21%
Patients who omitted doses due to treatment-related AEs ([2]; N=19): 21%
Patients who underwent dose reductions due to treatment-related AEs ([2]; N=19): 21%
ALT increase, treatment-related, patients by maximum grade ([2]; Total (N=19), grade 1): 2
AST increase, treatment-related, patients by maximum grade ([2]; Total (N=19), grade 1): 1
Anemia, treatment-related, patients by maximum grade ([2]; Total (N=19), grade 1): 1
Anorexia, treatment-related, patients by maximum grade ([2]; Total (N=19), grade 1): 4
Arrhythmia, treatment-related, patients by maximum grade ([2]; Total (N=19), grade 1): 1
Depression, treatment-related, patients by maximum grade ([2]; Total (N=19), grade 1): 1
Diarrhea, treatment-related, patients by maximum grade ([2]; Total (N=19), grade 1): 1
Dysgeusia, treatment-related, patients by maximum grade ([2]; Total (N=19), grade 1): 3
Electrocardiogram QT prolongation, treatment-related, patients by maximum grade ([2]; Total (N=19), grade 1): 1
Epistaxis, treatment-related, patients by maximum grade ([2]; Total (N=19), grade 1): 1
Fatigue, treatment-related, patients by maximum grade ([2]; Total (N=19), grade 1): 3
Hypokalemia, treatment-related, patients by maximum grade ([2]; Total (N=19), grade 1): 1
Nausea, treatment-related, patients by maximum grade ([2]; Total (N=19), grade 1): 8
Thrombocytopenia, treatment-related, patients by maximum grade ([2]; Total (N=19), grade 1): 1
Vomiting, treatment-related, patients by maximum grade ([2]; Total (N=19), grade 1): 4
Weight decrease, treatment-related, patients by maximum grade ([2]; Total (N=19), grade 1): 1
Anorexia, treatment-related, patients by maximum grade ([2]; Total (N=19), grade 2): 1
Diarrhea, treatment-related, patients by maximum grade ([2]; Total (N=19), grade 2): 1
Dysgeusia, treatment-related, patients by maximum grade ([2]; Total (N=19), grade 2): 1
Fatigue, treatment-related, patients by maximum grade ([2]; Total (N=19), grade 2): 4
Nausea, treatment-related, patients by maximum grade ([2]; Total (N=19), grade 2): 4
Vomiting, treatment-related, patients by maximum grade ([2]; Total (N=19), grade 2): 2
Weight decrease, treatment-related, patients by maximum grade ([2]; Total (N=19), grade 2): 1
Fatigue, treatment-related, patients by maximum grade ([2]; Total (N=19), grade 3): 1
Nausea, treatment-related, patients by maximum grade ([2]; Total (N=19), grade 3): 1
Vomiting, treatment-related, patients by maximum grade ([2]; Total (N=19), grade 3): 1
Grade 4 treatment-related adverse events ([2]; all dose levels): No grade 4 treatment-related adverse event
Treatment-related deaths ([2]; all dose levels): No treatment-related deaths
Anemia regardless of causality, patients ([2]; all grades, N=19): 89%
GGT elevation regardless of causality, patients ([2]; all grades, N=19): 80%
Hypermagnesemia, patients ([2]; all grades, N=19): 26%
Hypokalemia, patients ([2]; all grades, N=19): 58%
Hyponatremia, patients ([2]; all grades, N=19): 58%
Lymphopenia, patients ([2]; all grades, N=19): 89%
Neutropenia, patients ([2]; all grades, N=19): 21%
Grade 1-2 dysgeusia, patients ([2]; all patients (N=19)): 21%
Patients with SAEs unrelated to treatment ([2]; all patients (N=19)): 37%
Patients with treatment-related SAE ([2]; all patients (N=19)): 11%
Treatment-related anorexia, irrespective of grade, patients ([2]; all patients (N=19)): 26%
Treatment-related fatigue, irrespective of grade, patients ([2]; all patients (N=19)): 42%
Treatment-related nausea, irrespective of grade, patients ([2]; all patients (N=19)): 68%
Treatment-related vomiting, irrespective of grade, patients ([2]; all patients (N=19)): 37%
Number of treatment-related serious adverse events (SAE) ([2]; all patients (N=19), both patients in 800 mg cohort): 3
Anorexia, irrespective of causality and grade, share of administered cycles [2, 3]: 31%
Fatigue, irrespective of causality and grade, share of administered cycles [2, 3]: 40%
Grade 3 fatigue, number of treatment cycles [2, 3]: 3 treatment cycles
Nausea, irrespective of causality and grade, share of administered cycles [2, 3]: 60%
Hypokalemia, patients ([2]; grade 1, N=19): 47%
Hyponatremia, patients ([2]; grade 1, N=19): 47%
Leukopenia, patients ([2]; grade 1-2, N=19): 37%
Thrombocytopenia, patients ([2]; grade 1-2, N=19): 37%
Anemia regardless of causality, patients ([2]; grade 2, N=19): 47%
Lymphopenia, patients ([2]; grade 2, N=19): 42%
Anemia regardless of causality, patients ([2]; grade 3, N=19): 11%
GGT elevation, patients ([2]; grade 3, N=19): 11%
Hypokalemia, patients ([2]; grade 3, N=19): 11%
Hyponatremia, patients ([2]; grade 3, N=19): 11%
Lymphopenia, patients ([2]; grade 3, N=19): 21%
Maximum tolerated dose (MTD) ([2]; once-daily days 1-5 every 14 days, up to 800 mg): not reached
Recommended phase II dose (RP2D) ([2]; orally once-daily on days 1-5 every 14 days): 600 mg
